# Source: PubChem BioAssay AID488804 (Broad Institute, 2010)
# Calls of active or inactive are those of the source.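 Rule for the calls: active = luminescence cut by over half relative to the proteasome inhibitor control, with potency below ten times the top valid dose; inactive = no activity, or signal change in the wrong direction.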
# Biological target: 26S proteasome chymotrypsin-like activity (human)
# Assay: proteasome function in U2OS cells – cell-based, luminescence, dry powder, set 2, counter-screen, dose response (AID 488804)
# Conditions: Proteasome-Glo chymotrypsin luminescence
# Summary of the method: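 System – U2OS cells, proteasome chymotrypsin-like activity · Quantity – 2,500 cells per well · Timing – cells 24 h/37 °C, compounds 4 h, reagent 2 h RT · Signal – luminescent Proteasome-Glo readout · Controls – MG132 positive control · Replication – duplicates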
row,SMILES,AC50
1,O=C(Nc1cn2ccccc2n1)c1cc(-c2ccccc2)on1,6.99 µM
2,O=C(Nc1ncc(-c2ccccc2)o1)c1cc(-c2ccccc2)on1,38 µM
3,Cc1cccc(NC(=O)c2cc(-c3ccccc3)on2)n1,2.63 µM
4,CCCCNC(=O)c1cc(-c2ccccc2)on1,38 µM
5,O=C(Nc1ncc2ccccc2n1)c1cc(-c2ccccc2)on1,23.5 µM

# Same assay, conditions: Proteasome-Glo chymotrypsin luminescence, at 38 µM (top of the series)
row,SMILES,"activity change, negative = inhibition"
1,Cn1c(NC(=O)c2cc(-c3ccccc3)on2)nc2ccccc21,inactive
2,OCC1CCN(c2nc(-c3ccccn3)nnc2-c2ccccc2)CC1,inactive
3,c1ccc(-c2csc(Nc3nc(-c4ccccn4)nnc3-c3ccccc3)n2)cc1,inactive
4,O=C(c1cc(-c2ccccc2)on1)N1CCc2cccnc21,inactive
5,CC(C)(C)CCNC(=O)c1cc(-c2ccccc2)on1,inactive
6,Cc1ccc(CNC(=O)c2cc(-c3ccccc3)on2)cc1,inactive
7,O=C(NCCCO)c1cc(-c2ccccc2)on1,inactive
8,OCCCNc1nc(-c2ccccn2)nnc1-c1ccccc1,inactive
9,O=C(NCCCn1ccnc1)c1cc(-c2ccccc2)on1,inactive
10,Cc1cccc(CNc2nc(-c3ccccn3)nnc2-c2ccccc2)c1,inactive
11,Cn1c(-c2ccccc2)cnc1NC(=O)c1cc(-c2ccccc2)on1,inactive
12,Cc1ccc(Nc2nc(-c3ccccn3)nnc2-c2ccccc2)cn1,inactive
13,O=C(c1cc(-c2ccccc2)on1)N1CCC(N2CCOCC2)CC1,inactive
14,Cc1cccc(Nc2nc(-c3ccccn3)nnc2-c2ccccc2)n1,inactive
15,O=C(c1cc(-c2ccccc2)on1)N1CCN(c2ccncc2)CC1,inactive
16,Cc1cccc(CNC(=O)c2cc(-c3ccccc3)on2)c1,inactive
17,c1ccc(-c2nnc(-c3ccccn3)nc2Nc2cnc3ccccc3n2)cc1,inactive
18,c1ccc(-c2nnc(-c3ccccn3)nc2NCCCN2CCOCC2)cc1,inactive
19,Cc1ccc(NC(=O)c2cc(-c3ccccc3)on2)cn1,inactive
20,CN1CCN(C(=O)c2cc(-c3ccccc3)on2)CC1,inactive
21,Cc1ccc(CNc2nc(-c3ccccn3)nnc2-c2ccccc2)cc1,inactive
22,c1ccc(-c2nnc(-c3ccccn3)nc2Nc2nc3ccccc3s2)cc1,inactive
23,O=C(Nc1ccc2ccccc2n1)c1cc(-c2ccccc2)on1,inactive
24,O=C(NCCN1CCCCC1)c1cc(-c2ccccc2)on1,inactive
25,c1ccc(-c2nnc(-c3ccccn3)nc2NCC2CC2)cc1,inactive
26,O=C(c1cc(-c2ccccc2)on1)N1CCC(CO)CC1,inactive
27,O=C(NC1Cc2ccccc2C1)c1cc(-c2ccccc2)on1,inactive

row,SMILES,"activity change, negative = inhibition"
1,O=C(NC1CCc2ccccc2C1)c1cc(-c2ccccc2)on1 (centres undefined),inactive
2,Cn1c(-c2ccccc2)cnc1Nc1nc(-c2ccccn2)nnc1-c1ccccc1,inactive
3,O=C(Nc1nc2ccccc2s1)c1cc(-c2ccccc2)on1,inactive
4,O=C(NCCCCO)c1cc(-c2ccccc2)on1,inactive
5,O=C(NCC1CCCCC1)c1cc(-c2ccccc2)on1,inactive
6,CN(C)CCNC(=O)c1cc(-c2ccccc2)on1,inactive
7,O=C(NCc1ccccc1)c1cc(-c2ccccc2)on1,inactive
8,C=CCNc1nc(-c2ccccn2)nnc1-c1ccccc1,inactive
9,Cc1ccccc1CNc1nc(-c2ccccn2)nnc1-c1ccccc1,inactive
10,O=C(NCC1CC1)c1cc(-c2ccccc2)on1,inactive
11,O=C(NCCN1CCOCC1)c1cc(-c2ccccc2)on1,inactive
12,O=C(Nc1nnc(-c2ccccc2)s1)c1cc(-c2ccccc2)on1,inactive
13,CN1CCN(c2nc(-c3ccccn3)nnc2-c2ccccc2)CC1,inactive
14,c1ccc(CNc2nc(-c3ccccn3)nnc2-c2ccccc2)cc1,inactive
15,O=C(Nc1nc(-c2ccccc2)cs1)c1cc(-c2ccccc2)on1,inactive
16,CC(C)(C)CCNc1nc(-c2ccccn2)nnc1-c1ccccc1,inactive
17,CN(C)c1nc(-c2ccccn2)nnc1-c1ccccc1,inactive
18,O=C(Nc1cnc2ccccc2c1)c1cc(-c2ccccc2)on1,inactive
19,c1ccc(-c2cnc(Nc3nc(-c4ccccn4)nnc3-c3ccccc3)s2)cc1,inactive
20,O=C(c1cc(-c2ccccc2)on1)N1CCC(N2CCCC2)CC1,inactive
21,O=C(NCCCN1CCOCC1)c1cc(-c2ccccc2)on1,inactive
22,c1ccc(-c2nnc(Nc3nc(-c4ccccn4)nnc3-c3ccccc3)s2)cc1,inactive
23,c1ccc(-c2nnc(-c3ccccn3)nc2N2CCC(N3CCOCC3)CC2)cc1,inactive
24,c1ccc(-c2nnc(-c3ccccn3)nc2NCC2CCCCC2)cc1,inactive
25,Cc1ccccc1CNC(=O)c1cc(-c2ccccc2)on1,inactive
26,c1ccc(-c2nnc(-c3ccccn3)nc2NCCN2CCOCC2)cc1,inactive
27,c1ccc(-c2nnc(-c3ccccn3)nc2N2CCN(c3ccncc3)CC2)cc1,inactive
